Like-named read-outs stand apart in the source and are kept apart here.
What was measured:
A549 = assay: MTS cytotoxicity assay, 72 h, A549; type: cell-based, human; settings: Homo sapiens, A549, 72 h, read-out: IC50 A549
How it was run: (§1)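 Human lines were kept at 37 °C, 5% CO2 in recommended medium plus 10% FCS, penicillin–streptomycin, 2 mM glutamine, 1 mM bicarbonate, 1 mM pyruvate and 20 mM HEPES, and were mycoplasma-tested biweekly. Cells were exposed to test compound for 72 h on a robotic screening platform, then read by MTS. DMSO-treated cells were the negative control. IC50 came from dose–response curves, mean of ≥6 replicates.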

HCT116 = assay: MTS cytotoxicity assay, 72 h, HCT116; type: cell-based, human; settings: Homo sapiens, HCT-116, 72 h, read-out: IC50 HCT116
How it was run: as §1

HCT116-p53 = assay: MTS cytotoxicity assay, 72 h, HCT116-p53; type: cell-based, human; settings: Homo sapiens, read-out: IC50 HCT116-p53
How it was run: as §1

U2OS = assay: MTS cytotoxicity assay, 72 h, U2OS; type: cell-based, human; settings: Homo sapiens, U2OS, read-out: IC50 U2OS
How it was run: as §1

RAMOS = assay: MTS cytotoxicity assay, 72 h, RAMOS; type: cell-based, human; settings: Homo sapiens, Ramos, read-out: IC50 RAMOS
How it was run: as §1

K562 = assay: MTS cytotoxicity assay, 72 h, K562; type: cell-based, human; settings: Homo sapiens, K562, 72 h, read-out: IC50 K562
How it was run: as §1

Jurkat = assay: MTS cytotoxicity assay, 72 h, Jurkat; type: cell-based, human; settings: Homo sapiens, Jurkat, read-out: IC50 Jurkat
How it was run: as §1

CCRF-CEM = assay: MTS cytotoxicity assay, 72 h, CCRF-CEM; type: cell-based, human; settings: Homo sapiens, CCRF-CEM, read-out: IC50 CCRF-CEM
How it was run: as §1

BJ = assay: MTS cytotoxicity assay, 72 h, BJ fibroblasts; type: cell-based, human; settings: Homo sapiens, BJ, read-out: IC50 BJ
How it was run: as §1

MRC-5 = assay: MTS cytotoxicity assay, 72 h, MRC-5 fibroblasts; type: cell-based, human; settings: Homo sapiens, MRC5, 72 h, read-out: IC50 MRC-5
How it was run: as §1

[1] = system: panel of human cell lines; assay: MTS cytotoxicity assay, statements over groups of cell lines of the panel; type: cell-based; settings: Homo sapiens
How it was run: as §1

[2] = 72 h, read-out: IC50 across all tested cell lines
[3] = read-out: IC50 across multiple cancer lines

| Structure (SMILES) | IC50 (A549) [µM] | IC50 (HCT116) [µM] | IC50 (HCT116-p53) [µM] | IC50 (U2OS) [µM] | IC50 (RAMOS) [µM] | IC50 (K562) [µM] | IC50 (Jurkat) [µM] | IC50 (CCRF-CEM) [µM] | IC50 (BJ) [µM] | IC50 (MRC-5) [µM] | IC50 [1, 2] [µM] | IC50 [1, 3] [µM] |
| --- | --- | --- | --- | --- | --- | --- | --- | --- | --- | --- | --- | --- |
| O=C(Nc1ccccc1)C1CN(c2cc(-c3ccncc3)n[nH]c2=O)C1 [Compound 7, 1-(3-oxo-6-(pyridin-4-yl)-2,3-dihydropyridazin-4-yl)-N-phenylazetidine-3-carboxamide] | > 50 | > 50 | > 50 | > 50 | > 50 | > 50 | > 50 | > 50 | > 50 | > 50 | > 50 |  |
| O=C(Nc1ccccc1)C1CN(c2cc(-c3ccccc3)n[nH]c2=O)C1 [Compound 8, 1-(3-oxo-6-phenyl-2,3-dihydropyridazin-4-yl)-N-phenylazetidine-3-carboxamide] | > 50 | > 50 | > 50 | > 50 | > 50 | > 50 | > 50 | > 50 | > 50 | > 50 | > 50 |  |
| COc1ccc(-c2cc(N3CC(C(=O)Nc4ccccc4)C3)c(=O)[nH]n2)cc1 [Compound 10, 1-(6-(4-methoxyphenyl)-3-oxo-2,3-dihydropyridazin-4-yl)-N-phenylazetidine-3-carboxamide] | > 50 | > 50 | > 50 | > 50 | 11 | > 50 | 40.3 | 20.8 | > 50 | > 50 |  |  |
| O=C(Nc1ccccc1)C1CN(c2cc(-c3ccc(Cl)cc3)n[nH]c2=O)C1 [Compound 11, 1-(6-(4-chlorophenyl)-3-oxo-2,3-dihydropyridazin-4-yl)-N-phenylazetidine-3-carboxamide] | 32 | 38.9 | 37.9 | 26.9 | 10.4 | > 50 | 33.2 | 23 | 34 | 26 |  | 18 to 37 |
| O=C(Nc1ccccc1)C1CN(c2cc(-c3ccc(F)cc3F)n[nH]c2=O)C1 [Compound 12, 1-(6-(2,4-difluorophenyl)-3-oxo-2,3-dihydropyridazin-4-yl)-N-phenylazetidine-3-carboxamide] | 36.3 | 37.1 | 32.8 | 16.2 | 16.8 | 31.8 | 33.9 | 18 | 28.9 | 16.6 |  | 18 to 37 |
| O=C(NCc1ccco1)C1CN(c2cc(-c3ccncc3)n[nH]c2=O)C1 [Compound 17, N-(furan-2-ylmethyl)-1-(3-oxo-6-(pyridin-4-yl)-2,3-dihydropyridazin-4-yl)azetidine-3-carboxamide] | > 50 | > 50 | > 50 | > 50 | > 50 | > 50 | > 50 | > 50 | > 50 | > 50 | > 50 |  |
| O=C(NCc1ccco1)C1CN(c2cc(-c3ccccc3)n[nH]c2=O)C1 [Compound 18, N-(furan-2-ylmethyl)-1-(3-oxo-6-phenyl-2,3-dihydropyridazin-4-yl)azetidine-3-carboxamide] | > 50 | > 50 | > 50 | > 50 | 41.2 | 30.4 | 19.2 | 30.2 | > 50 | > 50 |  |  |
| O=C(NCc1ccco1)C1CN(c2cc(-c3cccc(F)c3)n[nH]c2=O)C1 [Compound 19, 1-(6-(3-fluorophenyl)-3-oxo-2,3-dihydropyridazin-4-yl)-N-(furan-2-ylmethyl)azetidine-3-carboxamide] | > 50 | > 50 | > 50 | > 50 | 16.3 | > 50 | 25.1 | > 50 | > 50 | > 50 |  |  |
| COc1ccc(-c2cc(N3CC(C(=O)NCc4ccco4)C3)c(=O)[nH]n2)cc1 [Compound 20, N-(furan-2-ylmethyl)-1-(6-(4-methoxyphenyl)-3-oxo-2,3-dihydropyridazin-4-yl)azetidine-3-carboxamide] | > 50 | > 50 | > 50 | > 50 | 19.7 | 38.7 | 24.3 | > 50 | > 50 | > 50 |  |  |
| O=C(NCc1ccco1)C1CN(c2cc(-c3ccc(Cl)cc3)n[nH]c2=O)C1 [Compound 21, 1-(6-(4-chlorophenyl)-3-oxo-2,3-dihydropyridazin-4-yl)-N-(furan-2-ylmethyl)azetidine-3-carboxamide] | > 50 | > 50 | > 50 | > 50 | 37.5 | > 50 | 30.5 | > 50 | > 50 | > 50 |  |  |
| COC(=O)c1cncc(-c2cc(N3CC(C(=O)NCc4ccco4)C3)c(=O)[nH]n2)c1 [Compound 23, methyl 5-(5-(3-((furan-2-ylmethyl)carbamoyl)azetidin-1-yl)-6-oxo-1,6-dihydropyridazin-3-yl)nicotinate] | 42.1 | 8.83 | 12.7 | 16.9 | 5.53 | 7.4 | 5.15 | 5.12 | > 50 | > 50 |  |  |
| O=C(C1CN(c2cc(-c3ccncc3)n[nH]c2=O)C1)N1CCN(c2ccccc2)CC1 [Compound 28, 4-(3-(4-phenylpiperazine-1-carbonyl)azetidin-1-yl)-6-(pyridin-4-yl)pyridazin-3(2H)-one] | > 50 | > 50 | > 50 | > 50 | > 50 | > 50 | > 50 | > 50 | > 50 | > 50 |  |  |
| O=C(C1CN(c2cc(-c3ccccc3)n[nH]c2=O)C1)N1CCN(c2ccccc2)CC1 [Compound 29, 6-phenyl-4-(3-(4-phenylpiperazine-1-carbonyl)azetidin-1-yl)pyridazin-3(2H)-one] | > 50 | > 50 | > 50 | > 50 | > 50 | > 50 | > 50 | > 50 | > 50 | > 50 |  |  |
| O=C(NCC(F)(F)F)C1CN(c2cc(-c3ccncc3)n[nH]c2=O)C1 [Compound 34, 1-(3-oxo-6-(pyridin-4-yl)-2,3-dihydropyridazin-4-yl)-N-(2,2,2-trifluoroethyl)azetidine-3-carboxamide] | > 50 | > 50 | > 50 | > 50 | > 50 | > 50 | > 50 | > 50 | > 50 | > 50 | > 50 |  |
| O=C(NCC(F)(F)F)C1CN(c2cc(-c3ccccc3)n[nH]c2=O)C1 [Compound 35, 1-(3-oxo-6-phenyl-2,3-dihydropyridazin-4-yl)-N-(2,2,2-trifluoroethyl)azetidine-3-carboxamide] | > 50 | > 50 | > 50 | > 50 | > 50 | > 50 | > 50 | > 50 | > 50 | > 50 | > 50 |  |
| O=C(NCC(F)(F)F)C1CN(c2cc(-c3cccc(F)c3)n[nH]c2=O)C1 [Compound 36, 1-(6-(3-fluorophenyl)-3-oxo-2,3-dihydropyridazin-4-yl)-N-(2,2,2-trifluoroethyl)azetidine-3-carboxamide] | > 50 | > 50 | > 50 | > 50 | > 50 | > 50 | > 50 | > 50 | > 50 | > 50 | > 50 |  |
| COc1ccc(-c2cc(N3CC(C(=O)NCC(F)(F)F)C3)c(=O)[nH]n2)cc1 [Compound 37, 1-(6-(4-methoxyphenyl)-3-oxo-2,3-dihydropyridazin-4-yl)-N-(2,2,2-trifluoroethyl)azetidine-3-carboxamide] | > 50 | > 50 | > 50 | > 50 | > 50 | > 50 | > 50 | > 50 | > 50 | > 50 | > 50 |  |
| O=C(c1ccncc1)C1CN(c2cc(-c3ccncc3)n[nH]c2=O)C1 [Compound 46, 4-(3-isonicotinoylazetidin-1-yl)-6-(pyridin-4-yl)pyridazin-3(2H)-one] | > 50 | > 50 | > 50 | > 50 | > 50 | > 50 | 35.9 | 29 | > 50 | > 50 |  |  |

Source: article PMC12679438 (RSC Advances, 2025)
